From ChEMBL document CHEMBL4145616, “Phytochemical Study of Salvia leriifolia Roots: Rearranged Abietane Diterpenoids with Antiprotozoal Activity” (J Nat Prod, 2018)

Legend:
[1] = test system: Plasmodium falciparum; assay: Antiplasmodial activity against drug-sensitive erythrocyte stage of Plasmodium falciparum NF54 assessed as reduction in [3H]-hypoxanthine incorporation pretreated for 48 hrs followed by [3H]-hypoxanthine addition measured after 24 hrs by liquid scintillation counting method; assay type: functional, organism-based
Procedure, shortened: (§1)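 IC50 values are the average of three independent assays.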

[2] = test system: Trypanosoma brucei rhodesiense; assay: Antitrypanosomal activity against Trypanosoma brucei rhodesiense STIB900 bloodstream forms after 70 hrs by Alamar blue assay; assay type: functional, organism-based; details: STIB900, 70 h; procedure, shortened: as §1
[3] = test system: Trypanosoma cruzi; assay: Antiprotozoal activity against trypomastigote form of Trypanosoma cruzi Tulahuen C2C4 infected in rat L6 cells after 96 hrs by CPRG/Nonidet-based photometric method; assay type: functional, organism-based; details: Tulahuen C2C4, L6, 96 h
[4] = test system: Leishmania donovani; assay: Antileishmanial activity against Leishmania donovani MHOM/ET/67/L82 axenic amastigotes after 70 hrs by alamar blue staining based fluorescence assay; assay type: functional, organism-based; details: MHOM/ET/67/L82, 70 h; procedure, shortened: as §1
[5] = test system: L6; assay: Cytotoxicity against rat L6 cells after 70 hrs by alamar blue assay; assay type: cell-based; details: L6, 70 h; procedure, shortened: as §1
[6] = Selectivity index, ratio of IC50 for rat L6 cells to IC50 for drug-sensitive erythrocyte stage of Plasmodium falciparum NF54; assay type: toxicity; details: read-out: Ratio IC50
[7] = Selectivity index, ratio of IC50 for rat L6 cells to IC50 for Trypanosoma brucei rhodesiense STIB900 bloodstream forms; assay type: toxicity; details: read-out: Ratio IC50
[8] = Selectivity index, ratio of IC50 for rat L6 cells to IC50 for trypomastigote form of Trypanosoma cruzi Tulahuen C2C4 infected in rat L6 cells; assay type: toxicity, cell-based; details: read-out: Ratio IC50
[9] = Selectivity index, ratio of IC50 for rat L6 cells to IC50 for Leishmania donovani MHOM/ET/67/L82 axenic amastigotes; assay type: toxicity; details: read-out: Ratio IC50

IC50 [1] [µM]	IC50 [2] [µM]	IC50 [3] [µM]	SMILES	IC50 [4] [µM]	IC50 [5] [µM]	selectivity ratio [6]	selectivity ratio [7]	selectivity ratio [8]	selectivity ratio [9]
3.6	1	4.6	CC(C)[C@H]1C(=O)C2=C(C1=O)[C@@]1(C)CCCC(C)(C)[C@@H]1CC2=O	1	2.6	0.7	2.6	0.6	2.6
–	–	–	CCCCCCCCCCCCCCCCOP(=O)([O-])OCC[N+](C)(C)C [MILTEFOSINE]	0.12	–	–	–	–	–
0.4	19.7	27.6	CC(C)c1cc(CC[C@@H]2C(=O)CCCC2(C)C)c(O)cc1O	–	33.6	84	1.7	1.2	–
